Experimental data from different studies.
Compare with care: the assays were run in different laboratories.
Target: Dual specificity tyrosine-phosphorylation-regulated kinase 1B (DYRK1B, Homo sapiens, UniProt Q9Y463)

N#CC1(c2ccccn2)CCN(Cc2cc(C(=O)O)c(=O)n3ccccc23)CC1
remaining binding (cell-free assay; competition with immobilised ligand; 1 µM): 98%

CC(C)(C)c1nc2c(s1)c1nc(N)ncc1c1ccc(NS(=O)(=O)c3c(F)cccc3F)c(F)c12
remaining activity (enzyme activity; inhibitor; radiometric; 1 µM): 106%

Cc1nn(C)cc1-c1nc2c(N3CCN(Cc4ccc(Cl)cc4)CC3)c(Cl)cnc2[nH]1
remaining binding (binding; competition with immobilised ligand; 1 µM): 75%

O=C1NC(=O)C(c2cn(CCCn3ccnc3)c3ccccc23)=C1Nc1ccccc1
remaining activity (enzyme activity; inhibitor; radiometric; 0.5 µM): 56.3%

COc1cc(Nc2ncc(F)c(Nc3ccc4c(n3)NC(=O)C(C)(C)O4)n2)cc(OC)c1OC
inhibition (binding; competition with immobilised ligand; 10 µM): 78%

Cn1cc(-c2cc(F)cc(N3CCn4c(cc5c4CCCC5)C3=O)c2CO)cc(Nc2ccc(N3CCN(C4COC4)CC3)cn2)c1=O
inhibition (enzyme activity; inhibitor; 0.1 µM): 6%

COc1ncccc1-c1cnn2ccc(N3CCN(C(=O)OC(C)C)CC3)nc12
remaining binding (binding; competition with immobilised ligand; 1 µM): 65%

CC#CC(=O)Nc1cc2c(Nc3ccc(F)c(Cl)c3)ncnc2cn1
remaining activity (enzyme activity; inhibitor; radiometric; 0.5 µM): 103%

Nc1ncc(-c2nc(N3CCOCC3)nc(N3CCOCC3)n2)c(C(F)F)n1
remaining binding (cell-free assay; competition with immobilised ligand; 10 µM): 76%

Cn1cncc1[C@@](O)(COc1ccc(C#N)cc1-c1ccc(OC(F)(F)F)cc1)c1ccc(C#N)cc1
remaining binding (cell-free assay; competition with immobilised ligand; 1 µM): 38%

C=CC(=O)N1CCC[C@@H](n2nc(-c3ccc(Oc4ccccc4)cc3)c3c(N)ncnc32)C1
remaining signal (cell-free assay; 10 µM): 125%

COCc1c(-c2cc3cc(C)cc(OC)c3s2)c2c(N)ncnn2c1CN1CCNC(=O)C1
inhibition (cell-free assay; competition with immobilised ligand; 1 µM): 71%

CC(C)(C)c1nc(-c2cccc(NS(=O)(=O)c3c(F)cccc3F)c2F)c(-c2ccnc(N)n2)s1
remaining activity (enzyme activity; inhibitor; radiometric; 1 µM): 98%

COc1ccc(COc2ccc(Cc3cnc(N)nc3N)cc2OC)cc1
remaining activity (enzyme activity; inhibitor; radiometric; 0.5 µM): 104%

Cn1cc(-c2cccc(N3CCc4c(sc5c4CC(C)(C)C5)C3=O)c2CO)cc(Nc2ccncn2)c1=O
inhibition (enzyme activity; inhibitor; 1 µM): 2%
